Assay results published in ChEMBL document CHEMBL4316638, “Bioactive Meroterpenoids and Isocoumarins from the Mangrove-Derived Fungus Penicillium sp. TGM112” (J Nat Prod, 2019).
Values after ≈ are worked out from the molar mass of the structure shown. Active and inactive are the calls of the source. The rule behind the calls is not given here.

What was measured:
Staphylococcus aureus [1] = assay: Antibacterial activity against Staphylococcus aureus ATCC 25923 by microplate assay; type: functional, organism-based
Vibrio alginolyticus = assay: Antibacterial activity against Vibrio alginolyticus ATCC 17749 by microplate assay; type: functional, organism-based; details: NBRC 15630 = ATCC 17749
HeLa = assay: Cytotoxicity against human HeLa cells measured after 7 days by MTT assay; type: functional, cell-based
A549 = assay: Cytotoxicity against human A549 cells measured after 7 days by MTT assay; type: functional, cell-based
Helicoverpa armigera = assay: Insecticidal activity against Helicoverpa armigera hubner measured every other day for 8 days starting from 2 days post dosing; type: functional, organism-based
How it was run: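 Neonate H. armigera larvae fed artificial diet dosed with serial dilutions of compound (1 mg/mL in DMSO) at 200, 100, 50, 25 and 12.5 μL/well in six-well plates; three groups of three larvae, 3 replicates per treatment. Held at 25 ± 1 °C, 80% relative humidity. Dead larvae counted on days 2, 4, 6, 8. DMSO negative, azadirachtin positive, plain diet blank controls.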

Staphylococcus aureus [2] = assay: Antibacterial activity against methicillin-resistant Staphylococcus aureus ATCC 33591 by microplate assay; type: functional, organism-based
How it was run: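 MRSA (ATCC 33591) was one strain in a panel of six pathogenic bacteria: four general and two marine Vibrio. Assayed by the microplate method, with ciprofloxacin as positive control.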

HepG2 = assay: Cytotoxicity against human HepG2 cells measured after 7 days by MTT assay; type: functional, cell-based
Caenorhabditis elegans = assay: Insecticidal activity against Caenorhabditis elegans measured at 12 […]; type: functional, organism-based
How it was run: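 L1 C. elegans (30−40 worms/well) in S medium with E. coli OP50 and chloramphenicol, exposed to compound at 40, 20, 10, 5, 1 and 0 μg/mL diluted in filter-sterilized M-9; 3 replicates per treatment. Plates sealed, kept at 24 °C for 60 h in the dark; dead larvae counted at 12, 24, 36, 48, 60. M-9 negative control, levamisole 1 mg/mL positive control.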

Vibrio parahaemolyticus = assay: Antibacterial activity against Vibrio parahaemolyticus ATCC 17802 by microplate assay; type: functional, organism-based
Bacillus cereus = assay: Antibacterial activity against Bacillus cereus ATCC 11778 by microplate assay; type: functional, organism-based
RAW264.7 = assay: Inhibition of LPS-induced nitric oxide production in mouse RAW264.7 cells preincubated for 30 mins followed by LPS-stimulation and measured after 24 hrs by Griess assay; type: functional, cell-based
How it was run: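 RAW264.7 macrophages seeded at 50 000 cells/well and grown 24 h, then exposed to compound for 30 min at 37 °C before LPS (100 ng/mL) co-incubation for 24 h. Nitrite in supernatant measured by Griess reagent (10 min mixing), absorbance 540 nm. Compounds from 10 mM DMSO stocks; final DMSO ≤0.1%. Dexamethasone positive control. Triplicate runs; IC50 calculated.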

Escherichia coli = assay: Antibacterial activity against Escherichia coli ATCC 25922 by microplate assay; type: functional, organism-based

## C=C1[C@@]23C(=O)O[C@H](C)[C@@]2(O)C(=O)O[C@]1(C)[C@@H](O)C1=C(C)[C@]2(CCC(=O)OC2(C)C)CC[C@@]13C
Staphylococcus aureus [1]
  Activity: inactive
Vibrio alginolyticus
  Activity: inactive
HeLa
  Activity: inactive
A549
  Activity: inactive
Helicoverpa armigera
  IC50: 100 µg/mL (≈ 217 µM)
Staphylococcus aureus [2]
  Activity: inactive
HepG2
  Activity: inactive
Caenorhabditis elegans
  EC50: 19.5 µg/mL (≈ 42.3 µM)
Vibrio parahaemolyticus
  Activity: inactive
Bacillus cereus
  Activity: inactive
RAW264.7
  inhibition: inactive
Escherichia coli
  Activity: inactive

## C=C1[C@@]23C(=O)O[C@H](C)[C@]24O[C@@]2(C(=C)[C@]5(C=CC(=O)OC5(C)C)C[C@@H](O)[C@]32C)[C@H](OC(C)=O)[C@@]1(C)OC4=O
Staphylococcus aureus [1]
  Activity: inactive
Vibrio alginolyticus
  Activity: inactive
HeLa
  Activity: inactive
A549
  Activity: inactive
Staphylococcus aureus [2]
  Activity: inactive
HepG2
  Activity: inactive
Caenorhabditis elegans
  EC50: 20.6 µg/mL (≈ 40 µM)
Vibrio parahaemolyticus
  Activity: inactive
Bacillus cereus
  Activity: inactive
RAW264.7
  inhibition: inactive
Escherichia coli
  Activity: inactive

## C=C1[C@]2(CCC(=O)OC2(C)C)C[C@@H](OC(=O)/C(C)=C\C)[C@]2(C)[C@]34C(=O)O[C@H](C)[C@]35O[C@]12[C@H](OC(C)=O)[C@@](C)(OC5=O)C4=O
Staphylococcus aureus [1]
  Activity: inactive
Vibrio alginolyticus
  Activity: inactive
HeLa
  Activity: inactive
A549
  Activity: inactive
Helicoverpa armigera
  IC50: 200 µg/mL (≈ 333 µM)
Staphylococcus aureus [2]
  Activity: inactive
HepG2
  Activity: inactive
Caenorhabditis elegans
  EC50: 9.4 µg/mL (≈ 15.7 µM)
Vibrio parahaemolyticus
  Activity: inactive
Bacillus cereus
  Activity: inactive
RAW264.7
  inhibition: inactive
Escherichia coli
  Activity: inactive

## C=C1[C@@]23C(=O)O[C@H](C)[C@]24O[C@@]2(C(=C)[C@]5(C=CC(=O)OC5(C)C)C[C@@H](O)[C@]32C)[C@H](O)[C@@]1(C)OC4=O
Staphylococcus aureus [1]
  Activity: inactive
Vibrio alginolyticus
  Activity: inactive
HeLa
  Activity: inactive
A549
  Activity: inactive
Helicoverpa armigera
  IC50: 200 µg/mL (≈ 423 µM)
Staphylococcus aureus [2]
  Activity: inactive
HepG2
  Activity: inactive
Caenorhabditis elegans
  EC50: 9.9 µg/mL (≈ 21 µM)
Vibrio parahaemolyticus
  Activity: inactive
Bacillus cereus
  Activity: inactive
RAW264.7
  inhibition: inactive
Escherichia coli
  Activity: inactive
